Data set [1] has as its target Vascular endothelial growth factor receptor 2 (Homo sapiens, UniProt P35968). The conditions noted are these: HUVEC, 40 nM.
A further data set has as its system MDA-MB-231. The experiment in a line: Antiproliferative activity against human MDA-MB-231 cells at 40 nM assessed as reduction in cell viability incubated for 48 hrs by EdU staining based laser scanning confocal microscopy. The class given is functional. In outline:
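Cells, 5×10^4, were seeded in 24-well plates and treated for 48 h. They were then labeled using an EdU Apollo 488 imaging kit with Hoechst 33342 nuclear stain and imaged by laser scanning confocal microscopy. Percent EdU-positive cells = EdU-positive/Hoechst-stained × 100%.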

The subject of data set [2] is HeLa. The experiment in a line: Induction of cell cycle arrest in human HeLa cells assessed as accumulation in G2/M phase at 80 nM incubated for 36 hrs by propidium iodide staining based flow cytometry. The class given is functional. In outline: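 Cells were treated with graded concentrations for 36 h, then fixed overnight in 70% ice-cold ethanol at 4°C and resuspended in PBS. Staining used 50 µg/ml PI plus 5 µg/ml RNase at 37°C for 30 min. DNA content was analysed by FACS to give G0/G1, S and G2/M fractions.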

In data set [3] the test system is HeLa. The experiment in a line: Induction of apoptosis in human HeLa cells assessed as decrease in Rb phosphorylation incubated for 48 hrs by Western blot analysis. The class given is functional, cell-based. Put shortly: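 Cells were treated for 48 h, washed three times with PBS, and lysed in RIPA buffer. Immunoblots used anti-Rb, anti-phospho-Rb, anti-Ki67 and anti-Bcl-2 (each 1:1000), with β-actin as loading control.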

Data set [4] addresses Serine/threonine-protein kinase PRP4 homolog (Homo sapiens) (UniProt Q13523). The experiment in a line: Inhibition of recombinant human PRP4 (663 to end residues) at 1 uM using casein as substrate incubated for 40 mins in presence of [gamma-33P]-ATP by scintillation counting method relative to control.
Data set [5] is described as follows: Toxicity in BALB/c mouse assessed as effect on blood parameter by measuring MCH at 40 mg/kg, po administered once two days for 4 times by hematology analyzer. The conditions noted are these: in vivo.
In data set [6] the target is Serine/threonine-protein kinase 38-like (Homo sapiens) (UniProt Q9Y2H1). The experiment in a line: Inhibition of recombinant human NDR2 (83 to end residues) at 1 uM using RSRSRSRSRSRSRSR as substrate incubated for 40 mins in presence of [gamma-33P]-ATP by scintillation counting method relative to control.
Data set [7] has as its target Serine/threonine-protein kinase A-Raf (Homo sapiens) (UniProt P10398). Kind of data set: Inhibition of recombinant human A-Raf (273 to end residues) at 1 uM using myelin as substrate incubated for 40 mins in presence of [gamma-33P]-ATP by scintillation counting method relative to control. In outline:
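Kinase panel profiling at 1 μM performed by Eurofins KinaseProfiler; percent inhibition reported as mean of two independent experiments.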

The target in data set [8] is Serine/threonine-protein kinase Nek9 (Homo sapiens) (UniProt Q8TD19). Kind of data set: Inhibition of recombinant human NEK9 (1 to 324 residues) at 1 uM using myelin basic protein as substrate incubated for 40 mins in presence of [gamma-33P]-ATP by scintillation counting method relative to control.
In the next data set the test system is T47D. Kind of data set: Inhibition of colony formation in human T47D cells at 20 to 40 nM incubated for 5 days by crystal violet staining based light microscopy. The class given is functional, cell-based. Put shortly: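 MDA-MB-231, T-47D, SiHa and HeLa cells seeded at 4×10^3/well and cultured with varying concentrations of drug or vehicle for 5 days. Fixed in 20% methanol, stained with 0.5% crystal violet, photographed under light microscopy. DMEM (T-47D) with 10% FBS, 37°C, 5% CO2.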

In data set [9] the target is Serine/threonine-protein kinase 32A (Homo sapiens) (UniProt Q8WU08). The experiment in a line: Inhibition of recombinant human full length STK32A at 1 uM using casein as substrate incubated for 40 mins in presence of [gamma-33P]-ATP by scintillation counting method relative to control. Put shortly: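 Single-point inhibition at 1 uM measured in a commercial kinase profiling panel (KinaseProfiler); each value is the mean of two independent experiments.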
Chain of Serine/threonine-protein kinase 32A (Homo sapiens) (Q8WU08 whole entry): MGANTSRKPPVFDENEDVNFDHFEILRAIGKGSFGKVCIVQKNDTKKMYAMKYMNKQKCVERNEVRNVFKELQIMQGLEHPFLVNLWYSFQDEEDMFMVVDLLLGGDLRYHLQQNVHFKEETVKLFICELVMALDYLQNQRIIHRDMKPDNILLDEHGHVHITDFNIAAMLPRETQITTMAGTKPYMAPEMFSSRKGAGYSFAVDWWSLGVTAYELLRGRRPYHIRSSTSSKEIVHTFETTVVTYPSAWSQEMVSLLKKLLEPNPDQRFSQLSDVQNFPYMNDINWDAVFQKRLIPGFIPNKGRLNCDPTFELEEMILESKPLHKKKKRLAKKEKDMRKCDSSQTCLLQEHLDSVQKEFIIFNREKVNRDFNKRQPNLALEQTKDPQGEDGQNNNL

Data set [10] has as its target Inhibitor of nuclear factor kappa-B kinase subunit alpha (Homo sapiens) (UniProt O15111). The experiment in a line: Inhibition of recombinant human full length IKKalpha at 1 uM using peptide as substrate incubated for 40 mins in presence of [gamma-33P]-ATP by scintillation counting method relative to control. In outline:
(§1)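 Tested at a single 1 uM in an outsourced commercial kinase-profiling panel, read as percent inhibition. Each value is the mean of two independent experiments.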

In data set [11] the target is Serine/threonine-protein kinase SIK3 (Homo sapiens) (UniProt Q9Y2K2). Kind of data set: Inhibition of recombinant human SIK3 (1 to 307 residues) at 1 uM using KKKVSRSGLYRSPSMPENLNRPR as substrate incubated for 40 mins in presence of [gamma-33P]-ATP by scintillation counting method relative to control.
For data set [12], the target named is Ribosomal protein S6 kinase beta-1 (Homo sapiens) (UniProt P23443). Kind of data set: Inhibition of recombinant human p70S6K (1 to 421 residues) at 1 uM using KKRNRTLTV as substrate incubated for 40 mins in presence of [gamma-33P]-ATP by scintillation counting method relative to control.
Chain of Ribosomal protein S6 kinase beta-1 (Homo sapiens) (P23443 whole entry, looked up, the tested form may be a part): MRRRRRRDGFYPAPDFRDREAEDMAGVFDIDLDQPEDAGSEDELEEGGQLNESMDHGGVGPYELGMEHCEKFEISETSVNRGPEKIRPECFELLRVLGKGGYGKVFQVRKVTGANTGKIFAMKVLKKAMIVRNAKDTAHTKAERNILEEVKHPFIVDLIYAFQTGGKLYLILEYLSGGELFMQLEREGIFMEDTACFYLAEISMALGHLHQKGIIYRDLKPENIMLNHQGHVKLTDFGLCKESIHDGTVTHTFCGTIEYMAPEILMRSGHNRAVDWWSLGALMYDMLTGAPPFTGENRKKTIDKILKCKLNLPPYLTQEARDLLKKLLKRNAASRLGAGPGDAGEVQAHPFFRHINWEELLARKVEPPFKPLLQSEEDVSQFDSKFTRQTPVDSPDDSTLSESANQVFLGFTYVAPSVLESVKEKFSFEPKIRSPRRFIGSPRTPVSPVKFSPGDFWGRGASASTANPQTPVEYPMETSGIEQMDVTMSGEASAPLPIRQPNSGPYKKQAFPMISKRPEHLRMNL
The target in data set [13] is Protein kinase C epsilon type (Homo sapiens) (UniProt Q02156). The experiment in a line: Inhibition of recombinant human PKCepsilon (2 to end residues) at 1 uM using ERMRPRKRQGSVRRRV as substrate incubated for 40 mins in presence of [gamma-33P]-ATP by scintillation counting method relative to control.
Chain of Protein kinase C epsilon type (Homo sapiens) (Q02156 whole entry): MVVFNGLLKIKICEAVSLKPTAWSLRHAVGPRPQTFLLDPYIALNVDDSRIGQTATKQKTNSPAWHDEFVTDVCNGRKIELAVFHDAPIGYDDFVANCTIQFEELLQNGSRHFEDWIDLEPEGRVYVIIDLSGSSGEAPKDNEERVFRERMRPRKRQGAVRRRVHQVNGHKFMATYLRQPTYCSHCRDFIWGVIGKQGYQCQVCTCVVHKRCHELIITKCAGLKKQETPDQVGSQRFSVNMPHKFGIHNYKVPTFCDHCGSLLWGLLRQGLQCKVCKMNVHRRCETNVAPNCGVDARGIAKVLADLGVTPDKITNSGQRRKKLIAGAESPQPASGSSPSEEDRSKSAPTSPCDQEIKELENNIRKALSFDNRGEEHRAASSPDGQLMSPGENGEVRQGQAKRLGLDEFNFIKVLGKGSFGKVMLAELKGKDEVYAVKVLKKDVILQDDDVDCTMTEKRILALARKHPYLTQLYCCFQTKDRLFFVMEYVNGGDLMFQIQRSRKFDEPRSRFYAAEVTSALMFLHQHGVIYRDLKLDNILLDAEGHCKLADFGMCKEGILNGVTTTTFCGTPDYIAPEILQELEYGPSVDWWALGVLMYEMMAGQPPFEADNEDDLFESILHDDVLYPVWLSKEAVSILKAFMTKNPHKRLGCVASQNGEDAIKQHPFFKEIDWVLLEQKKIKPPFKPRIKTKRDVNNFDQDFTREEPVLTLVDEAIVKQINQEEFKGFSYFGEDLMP
Data set [14] can be described thus: Toxicity in BALB/c mouse assessed as effect on blood parameter by measuring monocytes content at 40 mg/kg, po administered once two days for 4 times by hematology analyzer. The following applies: in vivo.
A short description of data set [15]: AUC (0 to t) in Sprague-Dawley rat at 10 mg/kg, po by HPLC-MS analysis. The class given is ADME, organism-based. The conditions noted are these: in vivo. Put shortly: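 Rats fitted with jugular vein catheters for serial blood sampling. Compound dissolved in saline with 5% (v/v) DMSO and given as a single 10 mg/kg dose iv or po after an overnight fast, n = 5 per group. Plasma isolated at once and measured by HPLC with tandem MS detection. Parameters derived by noncompartmental fitting.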

Data set [16] has as its target Tyrosine-protein kinase ZAP-70 (Homo sapiens) (UniProt P43403). Kind of data set: Inhibition of recombinant human full length ZAP70 at 1 uM using poly(Glu, Tyr) 4:1 as substrate incubated for 40 mins in presence of [gamma-33P]-ATP by scintillation counting method relative to control.
The target of data set [17] is Serine/threonine-protein kinase ATR (Homo sapiens) (UniProt Q13535). Kind of data set: Inhibition of recombinant human full length ATR at 1 uM using GST-cMyc-p53 as substrate incubated for 40 mins in presence of [gamma-33P]-ATP by scintillation counting method relative to control. In outline: as §1

The source made the active and inactive calls. No cut-off for these calls is given here.

For two molecules, inhibition, Activity and AUC(0-t) results are on record in ChEMBL document CHEMBL4406821, “Novel dual inhibitors targeting CDK4 and VEGFR2 synergistically suppressed cancer progression and angiogenesis” (Eur J Med Chem, 2019).

Chain of Serine/threonine-protein kinase A-Raf (Homo sapiens) (P10398 whole entry): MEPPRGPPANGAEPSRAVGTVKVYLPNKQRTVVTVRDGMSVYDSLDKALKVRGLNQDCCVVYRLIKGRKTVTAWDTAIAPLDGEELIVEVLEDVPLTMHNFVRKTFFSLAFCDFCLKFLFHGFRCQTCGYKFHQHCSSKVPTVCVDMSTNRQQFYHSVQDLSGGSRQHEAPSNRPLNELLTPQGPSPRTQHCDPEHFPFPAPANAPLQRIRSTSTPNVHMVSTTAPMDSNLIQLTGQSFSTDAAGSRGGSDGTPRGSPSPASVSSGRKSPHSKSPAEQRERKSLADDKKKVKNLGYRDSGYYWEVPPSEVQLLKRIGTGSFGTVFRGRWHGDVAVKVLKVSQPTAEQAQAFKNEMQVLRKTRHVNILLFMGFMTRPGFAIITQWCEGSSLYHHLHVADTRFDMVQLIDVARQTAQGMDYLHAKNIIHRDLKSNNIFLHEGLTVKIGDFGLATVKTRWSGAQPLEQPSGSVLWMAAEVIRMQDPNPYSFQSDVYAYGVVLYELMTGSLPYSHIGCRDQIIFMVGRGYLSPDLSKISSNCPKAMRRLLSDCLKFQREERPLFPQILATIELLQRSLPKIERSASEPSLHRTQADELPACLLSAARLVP
Chain of Tyrosine-protein kinase ZAP-70 (Homo sapiens) (P43403 whole entry): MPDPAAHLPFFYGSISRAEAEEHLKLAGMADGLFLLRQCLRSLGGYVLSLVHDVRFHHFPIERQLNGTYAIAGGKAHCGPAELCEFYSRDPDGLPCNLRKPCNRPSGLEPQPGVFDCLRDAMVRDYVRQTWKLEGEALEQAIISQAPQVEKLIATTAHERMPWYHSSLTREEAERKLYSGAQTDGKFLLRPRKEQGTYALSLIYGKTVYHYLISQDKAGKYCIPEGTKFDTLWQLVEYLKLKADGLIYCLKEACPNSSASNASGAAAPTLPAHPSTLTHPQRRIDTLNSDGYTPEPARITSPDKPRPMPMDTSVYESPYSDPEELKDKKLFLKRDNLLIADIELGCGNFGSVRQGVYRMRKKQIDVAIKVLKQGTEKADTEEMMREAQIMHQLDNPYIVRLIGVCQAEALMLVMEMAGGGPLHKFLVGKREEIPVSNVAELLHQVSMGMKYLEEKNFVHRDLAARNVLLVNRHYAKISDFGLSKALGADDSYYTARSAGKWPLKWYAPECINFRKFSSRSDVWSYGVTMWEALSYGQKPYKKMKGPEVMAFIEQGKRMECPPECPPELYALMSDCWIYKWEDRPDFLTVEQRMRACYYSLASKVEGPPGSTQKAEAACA
Chain of Vascular endothelial growth factor receptor 2 (P35968 whole entry): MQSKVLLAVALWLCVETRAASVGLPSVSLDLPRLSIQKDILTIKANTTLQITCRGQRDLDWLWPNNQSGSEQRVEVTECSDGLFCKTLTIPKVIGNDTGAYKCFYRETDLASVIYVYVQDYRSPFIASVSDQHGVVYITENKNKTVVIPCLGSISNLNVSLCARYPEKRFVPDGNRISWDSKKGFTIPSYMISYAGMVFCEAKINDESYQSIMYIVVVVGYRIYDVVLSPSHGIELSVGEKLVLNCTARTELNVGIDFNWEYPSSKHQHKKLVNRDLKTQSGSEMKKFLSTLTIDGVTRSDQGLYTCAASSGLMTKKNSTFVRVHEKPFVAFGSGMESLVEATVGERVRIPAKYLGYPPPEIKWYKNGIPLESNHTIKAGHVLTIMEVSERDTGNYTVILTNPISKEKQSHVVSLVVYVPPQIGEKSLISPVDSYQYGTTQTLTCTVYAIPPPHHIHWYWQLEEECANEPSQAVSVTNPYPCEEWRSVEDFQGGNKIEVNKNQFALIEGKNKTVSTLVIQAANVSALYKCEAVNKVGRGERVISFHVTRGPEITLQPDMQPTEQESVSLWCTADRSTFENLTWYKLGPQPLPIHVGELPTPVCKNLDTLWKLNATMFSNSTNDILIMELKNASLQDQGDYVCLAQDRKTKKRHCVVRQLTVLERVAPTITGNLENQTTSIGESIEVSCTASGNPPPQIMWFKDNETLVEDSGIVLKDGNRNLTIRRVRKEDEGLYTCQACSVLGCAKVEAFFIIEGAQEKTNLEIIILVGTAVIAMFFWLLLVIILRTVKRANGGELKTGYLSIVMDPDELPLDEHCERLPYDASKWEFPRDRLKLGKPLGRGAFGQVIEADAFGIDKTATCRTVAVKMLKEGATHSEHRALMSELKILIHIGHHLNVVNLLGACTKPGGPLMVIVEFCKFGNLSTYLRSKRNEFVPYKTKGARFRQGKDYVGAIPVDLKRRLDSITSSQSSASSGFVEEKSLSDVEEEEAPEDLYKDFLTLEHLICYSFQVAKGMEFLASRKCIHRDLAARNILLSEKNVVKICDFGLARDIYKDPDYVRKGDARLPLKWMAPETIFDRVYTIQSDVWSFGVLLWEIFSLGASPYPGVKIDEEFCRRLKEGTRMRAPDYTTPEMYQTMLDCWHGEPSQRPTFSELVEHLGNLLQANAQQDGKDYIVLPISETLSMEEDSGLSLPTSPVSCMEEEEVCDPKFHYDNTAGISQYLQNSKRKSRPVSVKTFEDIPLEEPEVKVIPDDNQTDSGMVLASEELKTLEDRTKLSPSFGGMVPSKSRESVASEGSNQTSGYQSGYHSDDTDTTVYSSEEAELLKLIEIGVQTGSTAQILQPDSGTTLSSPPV
Chain of Inhibitor of nuclear factor kappa-B kinase subunit alpha (Homo sapiens) (O15111 whole entry): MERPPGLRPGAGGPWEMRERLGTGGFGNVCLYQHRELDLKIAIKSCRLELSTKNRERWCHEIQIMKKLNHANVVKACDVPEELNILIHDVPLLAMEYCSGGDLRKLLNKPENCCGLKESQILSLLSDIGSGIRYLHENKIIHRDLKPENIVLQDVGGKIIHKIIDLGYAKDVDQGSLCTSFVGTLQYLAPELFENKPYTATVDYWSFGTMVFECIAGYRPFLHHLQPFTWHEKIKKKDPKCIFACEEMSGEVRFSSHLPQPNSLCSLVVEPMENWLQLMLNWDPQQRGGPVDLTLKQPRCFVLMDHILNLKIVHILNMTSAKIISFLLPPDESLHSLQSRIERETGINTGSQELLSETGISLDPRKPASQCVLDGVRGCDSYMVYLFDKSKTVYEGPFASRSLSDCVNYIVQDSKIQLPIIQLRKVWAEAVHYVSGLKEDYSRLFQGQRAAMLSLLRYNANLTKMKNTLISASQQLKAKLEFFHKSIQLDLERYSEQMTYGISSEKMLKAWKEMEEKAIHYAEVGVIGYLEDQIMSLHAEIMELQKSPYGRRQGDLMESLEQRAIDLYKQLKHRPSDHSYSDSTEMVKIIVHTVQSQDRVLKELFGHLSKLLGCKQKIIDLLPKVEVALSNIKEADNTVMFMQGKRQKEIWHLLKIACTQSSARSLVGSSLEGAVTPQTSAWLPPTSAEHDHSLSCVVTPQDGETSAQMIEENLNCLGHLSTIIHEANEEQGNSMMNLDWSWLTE

Usually inhibition stands for the relative decrease from the control value, in per cent. Consider `COc1cc2nccc(Oc3ccc(NC(=O)C4(C(=O)Nc5ccc(F)cc5)CC4)cc3)c2cc1OC` [CABOZANTINIB], for which the inhibition entry (in data set [1]; with MDA-MB-231) was “Active” throughout. The result with HeLa [2] was Active.
The AUC(0-t) is the area under the concentration-time curve up to a stated or last time point. Regarding `Cc1ccc(NC(=O)C2(C(=O)Nc3ccc(Nc4ncc(F)c(-c5cc(F)c6nc(C)n(C(C)C)c6c5)n4)cc3)CC2)cc1`, the Activity entry in the data set with HeLa [3] was “Dose-dependent effect”; in data set [5], “Non-Toxic”; in data set [14], “Non-Toxic”. For the same molecule, the inhibition was found to be 48% in data set [4]; 33% in data set [6]; 19% in [7]; 71% in data set [8]; 0% in [9]; 0% in [10]. Besides, the inhibition came out at 43% in data set [11]; 63% in data set [12]; 16% in data set [13]; 11% in data set [16]; 0% in data set [17]. Moreover, in the data set with T47D, the inhibition result is “Active”. This molecule returned an area under the curve AUC(0-t) in data set [15] of 6000 ng·h/mL.
